According to ChEMBL document CHEMBL1135934, “Structure-activity relationships of methoctramine-related polyamines as muscular nicotinic receptor noncompetitive antagonists. 2. Role of polymethylene chain lengths separating amine functions and of substituents on the terminal nitrogen atoms” (J Med Chem, 2002):

What was measured:
[1] = Antagonism of carbachol action on nAChR of isolated frog rectus abdominus.; assay type: functional, tissue-based, Rectus abdominis muscle
[2] = target: Acetylcholine receptor (Torpedo californica) (UniProt P02710+P02712+P02718+P02714); conditions: Tetronarce californica; Electric organ
[3] = target: Muscarinic acetylcholine receptor M3 (Cavia porcellus) (UniProt Q8VH26); test: Antagonist affinity at muscarinic acetylcholine receptor (mAChR) of guinea pig longitudinal ileum (M3); assay type: functional, tissue-based
Chain of Muscarinic acetylcholine receptor M3 (Cavia porcellus) (Q8VH26 1-587): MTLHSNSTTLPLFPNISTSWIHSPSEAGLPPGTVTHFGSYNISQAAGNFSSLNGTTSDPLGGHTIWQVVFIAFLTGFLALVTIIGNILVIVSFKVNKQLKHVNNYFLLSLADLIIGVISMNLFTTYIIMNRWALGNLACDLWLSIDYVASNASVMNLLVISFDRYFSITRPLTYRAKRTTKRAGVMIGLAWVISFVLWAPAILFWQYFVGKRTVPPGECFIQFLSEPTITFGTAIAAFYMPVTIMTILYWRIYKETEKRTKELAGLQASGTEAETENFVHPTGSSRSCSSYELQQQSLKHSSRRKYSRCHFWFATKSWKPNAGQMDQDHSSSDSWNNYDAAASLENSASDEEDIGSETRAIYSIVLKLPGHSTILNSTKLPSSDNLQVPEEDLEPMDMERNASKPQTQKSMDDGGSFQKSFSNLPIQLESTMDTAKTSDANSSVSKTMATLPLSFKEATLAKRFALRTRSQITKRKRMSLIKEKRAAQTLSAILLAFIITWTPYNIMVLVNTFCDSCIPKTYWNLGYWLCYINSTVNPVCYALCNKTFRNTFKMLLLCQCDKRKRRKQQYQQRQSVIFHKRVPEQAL
In short: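 Guinea pig ileum (either sex, 200-400 g) in a 15 mL organ bath of physiological salt solution, gassed 5% CO2/95% O2, pH 7.4. Arecaidine propargyl ester curves (0.01-0.5 µM) were run at 30 min intervals, with the first discarded and the second taken as control. A repeat curve followed 60 min antagonist. pK came from graphical EC50 dose ratios by the Furchgott equation.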

[4] = test system: Muscarinic acetylcholine receptor M2 (Cavia porcellus); test: Antagonist affinity at muscarinic acetylcholine receptor (mAChR) of guinea pig left atrium (M2); conditions: Cardiac atrium

| Compound | Log IC50 [1] | pKapp [2] | pKB [3] | pKB [4] |
| --- | --- | --- | --- | --- |
| CCCC(=O)N[C@H](Cc1ccc(O)cc1)C(=O)NCCCNCCCCCCNCCCCCCCCCCCCNCCCCCCN | -6.3 | 5.28 | – | – |
| [N-]=[N+]=Nc1ccc(C(=O)NCCCNCCCCCCNCCCCCCCCNCCCCCCNCCCNC(=O)c2ccc(N=[N+]=[N-])cc2O)c(O)c1 | -5.8 | 5.86 | – | – |
| [N-]=[N+]=Nc1ccc(C(=O)NCCCNCCCCCCNCCCCCCCCCCCCNCCCCCCNCCCNC(=O)c2ccc(N=[N+]=[N-])cc2O)c(O)c1 | -6.17 | 5.72 | – | – |
| CCCC(=O)NC(Cc1ccc(O)cc1)C(=O)NCCCNCCCCNCCCN (stereo unspecified) | -4.62 | 3.94 | < 5 | – |
| c1ccc(C(CNCCCCCCNCCCCCCCCNCCCCCCNCC(c2ccccc2)c2ccccc2)c2ccccc2)cc1 | -6.31 | – | 5.4 | 5.98 |
| [N-]=[N+]=Nc1ccc(C(=O)NCCCNCCCCCCNCCCCCCCCNCCCCCCN)c(O)c1 | -6.39 | 5.46 | 7.35 | 7.01 |
| CCCC(=O)N[C@H](Cc1ccc(O)cc1)C(=O)NCCCNCCCCCCNCCCCCCNCCCCCCNCc1ccccc1OC | -5.48 | 6.12 | 5.08 | 5.87 |
| COc1ccccc1CN(C)CCCCCCN(C)CCCCCCCCN(C)CCCCCCN(C)Cc1ccccc1OC | -5.88 | – | < 5 | 6.79 |
| COc1ccccc1CNCCCCCCOCCCCCCCCOCCCCCCNCc1ccccc1OC | -5.14 | – | < 5 | < 5 |
| CCCC(=O)N[C@H](Cc1ccc(O)cc1)C(=O)NCCCNCCCCCCNCCCCCCCCCCCCNCCCCCCNCc1ccccc1OC | -6.27 | 5.89 | – | – |
| COc1ccccc1CNCCCCCCNCc1ccc(-c2ccc(-c3ccc(CNCCCCCCNCc4ccccc4OC)cc3)cc2)cc1 | -6.3 | 6.35 | < 5 | < 5 |
| COc1ccccc1CNCc1ccc(CNCCCCCCCCCCCCNCc2ccc(CNCc3ccccc3OC)cc2)cc1 | -6.43 | 6.19 | < 5 | < 5 |
| CCCC(=O)N[C@H](Cc1ccc(O)cc1)C(=O)NCCCNCCCCCCNCCCCCCNCCCCCCN | -5.62 | 4.63 | 5.16 | < 5 |
| COc1ccc2cc(C(=O)NCCCNCCCCCCNCCCCCCCCNCCCCCCNCc3cc(I)ccc3OC)c(=O)oc2c1 | -7.11 | 6.8 | 5.68 | – |
| COc1ccc2cc(C(=O)NCCCNCCCCCCNCCCCCCCCNCCCCCCNCc3ccccc3OC)c(=O)oc2c1 | -6.21 | 6.41 | 6.19 | – |

More lines, now with the values ahead:

| Log IC50 [1] | pKapp [2] | pKB [3] | pKB [4] | Compound |
| --- | --- | --- | --- | --- |
| -7.02 | 5.66 | 5.98 | 7.35 | COc1ccccc1CNCCCCCCNCCCCCCCCCCCCNCCCCCCNCc1ccccc1OC |
| -6.66 | 7.04 | < 5 | 6.5 | COc1ccccc1CNCCCNCCCCCCNCCCCCCCCCCCCNCCCCCCNCCCNCc1ccccc1OC |
| -5.36 | – | 5.32 | 6.64 | COc1ccccc1CCNCCCCCCNCCCCCCCCNCCCCCCNCCc1ccccc1OC |
| -5.93 | 6.21 | 6.14 | – | COc1ccccc1CNCCCCCCNCCCCCCCCNCCCCCCNCc1ccccc1OC [METHOCTRAMINE] |
| -6.68 | – | 5.3 | 6.98 | COc1ccccc1CNCCCCCCNCCCCCCNCCCCCCNCCCCCCNCc1ccccc1OC |
| -6.44 | 6.66 | < 6 | < 6 | COc1ccccc1CNCCCNCCCCCCNCCCCCCCCNCCCCCCNCCCNCc1ccccc1OC |
| -6.42 | 6.4 | < 5 | 6.15 | COc1ccccc1CNCCCNCCCCCCNCCCCCCNCCCCCCNCCCNCc1ccccc1OC |
